Data published in ChEMBL document CHEMBL4312015, “Design, synthesis and 3D-QSAR analysis of novel thiopyranopyrimidine derivatives as potential antitumor agents inhibiting A549 and Hela cancer cells” (Eur J Med Chem, 2020).
Activity calls are given as the source filed them. No cut-off for these calls is given here.

Experiments:
A549 [1] = assay: Antiproliferative activity against human A549 cells assessed as inhibition of cell growth after 72 hrs by MTT assay; assay type: functional, cell-based; conditions: A549, 72 h
How it was run: (§1)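 Cell lines from the Chinese Academy of Sciences cell collection, grown in 96-well plates with a range of compound concentrations for 72 h. Viability read by MTT, with AZD9291 as positive control. IC50 values are averages of three determinations per the methods section; table footnotes state an average of two separate determinations.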

HeLa [2] = assay: Antiproliferative activity against human HeLa cells assessed as inhibition of cell growth after 72 hrs by MTT assay; assay type: functional, cell-based; how it was run: as §1
[3] = biological target: T1, Epidermal growth factor receptor (Homo sapiens, UniProt P00533); assay: Inhibition of wildtype EGFR (unknown origin) using biotin as substrate in presence of ATP by mobility shift assay based ELISA
[4] = biological target: Epidermal growth factor receptor (Homo sapiens, UniProt P00533, L858R/T790M); assay: Inhibition of EGFR T790M/L858R double mutant (unknown origin) using biotin as substrate in presence of ATP by mobility shift assay based ELISA
Homo sapiens = species on record: Homo sapiens; assay: Selectivity ratio of IC50 for wildtype EGFR (unknown origin) to IC50 for EGFR T790M/L858R double mutant (unknown origin) by mobility shift assay based ELISA
NCI-H1975 [5] = assay: Antiproliferative activity human NCI-H1975 cells harboring EGFR T790M/L858R double mutant assessed as inhibition of cell growth at 10 uM after 72 hrs by MTT assay relative to control; assay type: functional; conditions: NCI-H1975, 72 h
How it was run: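 H1975 cells exposed to compound at a single 10 uM concentration. Growth inhibition rate read by MTT after 72 h in 96-well plates, with AZD9291 as positive control. Values are an average of two separate determinations.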

NCI-H1975 [6] = assay: Antiproliferative activity against human NCI-H1975 cells harboring EGFR T790M/L858R double mutant assessed as inhibition of cell growth after 72 hrs by MTT assay; assay type: functional, cell-based; conditions: NCI-H1975, 72 h; how it was run: as §1
A549 [7] = assay: Induction of apoptosis in human A549 cells assessed as viable cells at 0.057 uM after 24 hrs by AnnexinV-FITC/propidium iodide staining based FACSCalibur flow cytometry analysis (reference value: 94.42 %); assay type: functional; conditions: A549, 24 h, read-out: Activity
A549 [8] = assay: Induction of apoptosis in human A549 cells assessed as early apoptotic cells at 0.057 uM after 24 hrs by AnnexinV-FITC/propidium iodide staining based FACSCalibur flow cytometry analysis (reference value: 3.51 %); assay type: functional
A549 [9] = assay: Induction of apoptosis in human A549 cells assessed as late apoptotic cells at 0.057 uM after 24 hrs by AnnexinV-FITC/propidium iodide staining based FACSCalibur flow cytometry analysis (reference value: 1.74 %); assay type: functional
A549 [10] = assay: Induction of apoptosis in human A549 cells assessed as necrotic cells at 0.057 uM after 24 hrs by AnnexinV-FITC/propidium iodide staining based FACSCalibur flow cytometry analysis (reference value: 0.33 %); assay type: functional
A549 [11] = assay: Cell cycle arrest in human A549 cells assessed as accumulation at G0/G1 phase at 0.057 uM after 24 hrs by propidium iodide staining based FACSCalibur flow cytometry analysis (reference value: 74.31 %); assay type: functional
How it was run: (§2)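 A549 cells seeded in 6-well plates for 24 h, then treated for 24 h; vehicle was 0.1% DMSO. Cells were harvested as single-cell suspensions, fixed in 70% ice-cold ethanol for 12 h, and stained with propidium iodide. DNA content was measured by flow cytometry. AZD9291 at 0.462 uM was included as reference.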

A549 [12] = assay: Cell cycle arrest in human A549 cells assessed as accumulation at S phase at 0.057 uM after 24 hrs by propidium iodide staining based FACSCalibur flow cytometry analysis (reference value: 22.24 %); assay type: functional; how it was run: as §2
A549 [13] = assay: Cell cycle arrest in human A549 cells assessed as accumulation at G2/M phase at 0.057 uM after 24 hrs by propidium iodide staining based FACSCalibur flow cytometry analysis (reference value: 3.45 %); assay type: functional; how it was run: as §2
HeLa [14] = assay: Inhibition of EFGR protein expression in human HeLa cells after 24 hrs by Western blot analysis; assay type: functional, cell-based
How it was run: (§3)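 HeLa cells treated for 24 h with graded compound concentrations, with AZD9291 as positive control. Whole-cell lysates were made in RIPA buffer and protein measured by BCA. Equal protein was run on 10% SDS-PAGE, transferred to PVDF on ice, and probed for EGFR, p-EGFR and GAPDH.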

[15] = biological target: T1, Epidermal growth factor receptor; assay: Inhibition of EFGR phosphorylation in human HeLa cells at 0.1 to 10 uM after 24 hrs by Western blot analysis; assay type: cell-based; how it was run: as §3

T1 sequence (P00533 whole entry): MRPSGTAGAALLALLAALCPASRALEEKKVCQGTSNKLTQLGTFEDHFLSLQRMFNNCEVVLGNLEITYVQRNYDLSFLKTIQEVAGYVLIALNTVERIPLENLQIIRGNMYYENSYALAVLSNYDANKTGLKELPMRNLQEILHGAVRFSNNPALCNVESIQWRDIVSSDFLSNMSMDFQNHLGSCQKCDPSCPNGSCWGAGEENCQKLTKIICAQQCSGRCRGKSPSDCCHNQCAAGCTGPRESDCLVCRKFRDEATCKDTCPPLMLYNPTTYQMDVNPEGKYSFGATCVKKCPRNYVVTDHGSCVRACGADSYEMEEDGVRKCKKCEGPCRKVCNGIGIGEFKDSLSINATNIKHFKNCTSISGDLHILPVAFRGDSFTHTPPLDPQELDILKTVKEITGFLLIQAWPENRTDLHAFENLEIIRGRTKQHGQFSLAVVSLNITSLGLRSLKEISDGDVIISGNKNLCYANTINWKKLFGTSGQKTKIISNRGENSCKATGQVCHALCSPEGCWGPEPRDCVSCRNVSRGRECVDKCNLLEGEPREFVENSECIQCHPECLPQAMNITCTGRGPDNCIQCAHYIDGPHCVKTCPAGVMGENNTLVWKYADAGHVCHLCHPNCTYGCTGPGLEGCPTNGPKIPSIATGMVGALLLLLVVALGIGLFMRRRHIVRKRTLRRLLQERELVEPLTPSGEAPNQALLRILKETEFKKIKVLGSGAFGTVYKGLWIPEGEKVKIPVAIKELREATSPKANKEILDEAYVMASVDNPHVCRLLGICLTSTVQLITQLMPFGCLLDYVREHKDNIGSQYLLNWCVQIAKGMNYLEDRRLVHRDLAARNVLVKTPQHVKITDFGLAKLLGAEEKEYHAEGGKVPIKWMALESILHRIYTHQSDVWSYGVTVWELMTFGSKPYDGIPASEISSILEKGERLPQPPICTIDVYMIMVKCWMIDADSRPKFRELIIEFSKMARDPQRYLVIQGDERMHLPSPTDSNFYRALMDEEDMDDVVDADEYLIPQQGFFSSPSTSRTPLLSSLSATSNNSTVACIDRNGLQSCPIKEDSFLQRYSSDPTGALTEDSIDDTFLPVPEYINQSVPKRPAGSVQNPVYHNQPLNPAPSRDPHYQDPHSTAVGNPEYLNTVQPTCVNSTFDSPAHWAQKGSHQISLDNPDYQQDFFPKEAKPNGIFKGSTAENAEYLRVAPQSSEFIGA
Epidermal growth factor receptor (Homo sapiens, UniProt P00533, L858R/T790M), sequence (P00533 25-1210 T790M/L858R limits assumed): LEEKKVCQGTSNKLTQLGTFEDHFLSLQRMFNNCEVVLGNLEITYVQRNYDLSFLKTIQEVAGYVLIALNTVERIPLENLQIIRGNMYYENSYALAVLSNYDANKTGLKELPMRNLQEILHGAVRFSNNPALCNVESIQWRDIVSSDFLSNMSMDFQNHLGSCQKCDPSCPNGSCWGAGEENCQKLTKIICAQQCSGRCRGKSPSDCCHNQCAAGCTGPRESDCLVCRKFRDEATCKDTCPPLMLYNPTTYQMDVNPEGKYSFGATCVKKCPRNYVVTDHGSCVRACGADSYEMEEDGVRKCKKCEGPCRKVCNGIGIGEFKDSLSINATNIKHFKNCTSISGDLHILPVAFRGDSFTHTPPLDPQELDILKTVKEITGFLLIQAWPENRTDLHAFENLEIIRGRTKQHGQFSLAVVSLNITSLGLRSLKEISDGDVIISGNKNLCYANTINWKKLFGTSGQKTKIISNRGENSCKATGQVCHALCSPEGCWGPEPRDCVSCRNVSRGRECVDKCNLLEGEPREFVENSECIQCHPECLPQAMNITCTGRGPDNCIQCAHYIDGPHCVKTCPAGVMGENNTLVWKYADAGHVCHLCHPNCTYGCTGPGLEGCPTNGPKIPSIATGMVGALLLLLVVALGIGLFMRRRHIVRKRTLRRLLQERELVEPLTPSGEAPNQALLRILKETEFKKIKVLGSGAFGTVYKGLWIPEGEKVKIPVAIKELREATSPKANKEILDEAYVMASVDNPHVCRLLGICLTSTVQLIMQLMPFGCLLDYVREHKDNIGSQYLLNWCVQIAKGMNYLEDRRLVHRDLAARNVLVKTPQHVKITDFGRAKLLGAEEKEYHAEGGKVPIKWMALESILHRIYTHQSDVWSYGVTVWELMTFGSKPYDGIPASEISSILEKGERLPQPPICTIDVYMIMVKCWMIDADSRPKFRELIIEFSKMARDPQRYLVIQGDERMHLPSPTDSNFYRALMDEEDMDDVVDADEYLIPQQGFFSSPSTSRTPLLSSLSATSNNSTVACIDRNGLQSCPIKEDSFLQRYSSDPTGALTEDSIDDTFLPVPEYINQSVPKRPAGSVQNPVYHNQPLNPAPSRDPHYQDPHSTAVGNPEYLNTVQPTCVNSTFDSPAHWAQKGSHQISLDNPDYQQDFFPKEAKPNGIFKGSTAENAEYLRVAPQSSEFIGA

IC50 (A549 [1]): 57 nM
IC50 (HeLa [2]; read-out: IC50): 104 nM
IC50 (HeLa [2]; read-out: pIC50 (converted)): 104 nM
IC50 [3]: > 2000 nM
IC50 [4]: 16 nM
Ratio IC50 (Homo sapiens): > 125
IC50 (NCI-H1975 [6]): 916 nM
inhibition [15]: inactive
Structure (SMILES): CCC/C=C\C(=O)Nc1cc(Nc2nc3c(c(-c4cn(C)c5ccccc45)n2)CS(=O)(=O)CC3)c(OC)cc1N(C)CCN(C)C
inhibition at 10 µM (NCI-H1975 [5]): 99.5%
viability at 0.057 µM (A549 [7]): 88.1%
Activity (A549 [8]): 5.87%
Activity (A549 [9]): 5.92%
Activity (A549 [10]): 0.08%
Activity (A549 [11]): 69.17%
Activity (A549 [12]): 20.2%
Activity (A549 [13]): 10.63%
inhibition (HeLa [14]): Dose-dependent effect
